The results in this text go back to ChEMBL document CHEMBL4052644, “Synthesis of novel benzylidene analogues of betulinic acid as potent cytotoxic agents” (Eur J Med Chem, 2017).

Experiment [1] concerns PC-3. Kind of experiment: Cytotoxicity against human PC3 cells assessed as reduction in cell viability after 48 hrs by SRB assay. The conditions noted are these: PC-3, 48 h. In kind it is functional, cell-based. The procedure, abridged:
(§1)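 SRB assay. Compounds active at 10 µM in the primary screen were retested at 1, 2.5 and 5 µM, and IC50 was calculated from these concentrations. The normal breast epithelial line fR2 was tested alongside the cancer lines.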
Background: The SRB assay estimates cell density from bound dye.

The subject of experiment [2] is PC-3. The experiment is described as follows: Growth inhibition of human PC3 cells at 10 uM after 48 hrs by SRB assay relative to control. In kind it is functional. Particulars: PC-3, 48 h, read-out: GI. The essentials: (§2)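 Primary SRB screen of every compound at a single concentration of 10 µM. Growth inhibition is expressed relative to control.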
Experiment [3] in a line: Selectivity index, ratio of IC50 for human FR2 cells to IC50 for human A549 cells. In kind it is functional. The essentials:
(§3)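 Selectivity index is the IC50 in normal breast epithelial fR2 cells divided by the IC50 in each cancer line. All IC50 values come from the SRB assay.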

Experiment [4] is described as follows: Selectivity index, ratio of IC50 for human FR2 cells to IC50 for human HCT116 cells. In kind it is functional. The procedure, abridged: as §3
The nature of experiment [5]: Selectivity index, ratio of IC50 for human FR2 cells to IC50 for human MIAPaCa2 cells. The format is functional. The procedure, abridged:
as §3

In experiment [6] the test system is MIA PaCa-2. Kind of experiment: Growth inhibition of human MIAPaCa2 at 10 uM after 48 hrs by SRB assay relative to control. The format is functional. Particulars: MIA PaCa-2, 48 h, read-out: GI. The essentials:
as §2

Experiment [7] has as its system MCF7. Kind of experiment: Cytotoxicity against human MCF7 cells assessed as reduction in cell viability after 48 hrs by SRB assay. In kind it is functional, cell-based. The conditions noted are these: MCF7, 48 h. The essentials: as §1
The subject of experiment [8] is A549. Kind of experiment: Growth inhibition of human A549 cells at 10 uM after 48 hrs by SRB assay relative to control. The format is functional. Particulars: A549, 48 h, read-out: GI. The procedure, abridged:
as §2

Experiment [9] concerns A549. Kind of experiment: Cytotoxicity against human A549 cells assessed as reduction in cell viability after 48 hrs by SRB assay. In kind it is functional, cell-based. The conditions noted are these: A549, 48 h. The procedure, abridged: as §1
Experiment [10] can be described thus: Cytotoxicity against human FR2 cells assessed as reduction in cell viability after 48 hrs by SRB assay. The format is cell-based. The conditions noted are these: FR2, 48 h. The essentials:
as §1

The test system of experiment [11] is MIA PaCa-2. Kind of experiment: Cytotoxicity against human MIAPaCa2 cells assessed as reduction in cell viability after 48 hrs by SRB assay. Particulars: MIA PaCa-2, 48 h. In kind it is functional, cell-based. The essentials:
as §1

Experiment [12] is described as follows: Selectivity index, ratio of IC50 for human FR2 cells to IC50 for human MCF7 cells. The format is functional. The procedure, abridged: as §3
The subject of experiment [13] is MCF7. Kind of experiment: Growth inhibition of human MCF7 cells at 10 uM after 48 hrs by SRB assay relative to control. The format is functional. The conditions noted are these: MCF7, 48 h, read-out: GI. The procedure, abridged: as §2
Experiment [14] relates to HCT-116. Kind of experiment: Cytotoxicity against human HCT116 cells assessed as reduction in cell viability after 48 hrs by SRB assay. The format is functional, cell-based. Particulars: HCT-116, 48 h. The procedure, abridged:
as §1

In experiment [15] the test system is HCT-116. Kind of experiment: Growth inhibition of human HCT116 cells at 10 uM after 48 hrs by SRB assay relative to control. In kind it is functional. Particulars: HCT-116, 48 h, read-out: GI. The procedure, abridged: as §2
The nature of experiment [16]: Selectivity index, ratio of IC50 for human FR2 cells to IC50 for human PC3 cells. In kind it is functional. The essentials:
as §3

Take `C=C(C)[C@@H]1CC[C@]2(C(=O)O)CC[C@]3(C)[C@H](CC[C@@H]4[C@@]5(C)C/C(=C\c6ccc([N+](=O)[O-])cc6)C(=O)C(C)(C)[C@@H]5CC[C@]43C)[C@@H]12`: the IC50 (as a rule, the concentration needed to halve the response being measured) in [1] is more than 10 µM; in experiment [7], 3.1 µM; in experiment [9], 1.5 µM; in experiment [10], 14 µM; in [11], 6.5 µM; in [14], 1.4 µM. For the same compound, the inhibition of growth at 10 µM in experiment [2] is 37%; in [6], 61%; in experiment [8] it was 82%; in [13], 83%; in [15], 75%. In addition, the “Ratio IC50” value in [3] is recorded as 9.353; in experiment [4], 10.02; in experiment [5], 2.158; in experiment [12] it was 4.525.
On to `C=C(C)[C@@H]1CC[C@]2(C(=O)O)CC[C@]3(C)[C@H](CC[C@@H]4[C@@]5(C)C/C(=C\c6ccc(F)cc6)[C@H](O)C(C)(C)[C@@H]5CC[C@]43C)[C@@H]12`, for which the IC50 in experiment [1] is more than 10 µM; in experiment [7] it was 1.18 µM; in experiment [9], 4 µM; in experiment [10], 14.4 µM; in experiment [11] it was 1.21 µM; in experiment [14], 1.5 µM. Further, the inhibition of growth at 10 µM in [2] worked out at 48%; in experiment [6] it was 78%; in [8], 59%; in experiment [13] it was 77%; in experiment [15] it was 67%. Moreover, the “Ratio IC50” value worked out at 3.6 in experiment [3], 9.62 in experiment [4], 8.702 in [5] and 12.22 in [12].
As to `C=C(C)[C@@H]1CC[C@]2(C(=O)O)CC[C@]3(C)[C@H](CC[C@@H]4[C@@]5(C)C/C(=C\c6ccc(F)c(Br)c6)C(=O)C(C)(C)[C@@H]5CC[C@]43C)[C@@H]12`, the half-maximal inhibitory concentration (IC50) in experiment [1] amounted to 8.02 µM; in experiment [7], 7.07 µM; in [9], 3.9 µM; in experiment [10], 47.2 µM; in experiment [11] it was 6.9 µM; in [14] it was 5.8 µM. For the same compound, the inhibition of growth at 10 µM in experiment [2] was 71%; in [6], 82%; in experiment [8], 89%; in experiment [13] it was 85%; in experiment [15] it was 89%. For the same compound, the “Ratio IC50” value in [3] is 12.09; in [4] it was 8.132; in experiment [5], 6.836; in experiment [16] it was 5.881; in experiment [12] it was 6.671.
Turning to `C=C(C)[C@@H]1CC[C@]2(C(=O)O)CC[C@]3(C)[C@H](CC[C@@H]4[C@@]5(C)C/C(=C\c6ccc(Br)cc6)C(=O)C(C)(C)[C@@H]5CC[C@]43C)[C@@H]12`, the IC50 in experiment [1] was 8.3 µM; in [7], 7.1 µM; in experiment [9] it was 1.71 µM; in [10], 10.5 µM; in experiment [11], more than 10 µM; in experiment [14], 4.4 µM. Besides, the inhibition of growth at 10 µM came out at 66% in experiment [2]; 27% in experiment [6]; 72% in experiment [8]; 68% in experiment [13]; 61% in experiment [15]. Moreover, the “Ratio IC50” value came to 6.15 in experiment [3], 2.39 in experiment [4], 1.267 in [16] and 1.481 in experiment [12].
Regarding `C=C(C)[C@@H]1CC[C@]2(C(=O)O)CC[C@]3(C)[C@H](CC[C@@H]4[C@@]5(C)C/C(=C\c6ccccc6Br)[C@H](O)C(C)(C)[C@@H]5CC[C@]43C)[C@@H]12`, the IC50 in experiment [1] was more than 10 µM; in experiment [7] it was 8.2 µM; in [9], more than 10 µM; in [10] it was 21.7 µM; in experiment [11], 9.6 µM; in [14] it was more than 10 µM. The inhibition of growth at 10 µM in [2] came to 19%; in experiment [6], 49%; in experiment [8], 47%; in experiment [13], 57%; in [15], 43%. Moreover, the “Ratio IC50” value is listed as 2.257 in experiment [5] and 2.642 in experiment [12].
As for `C=C(C)[C@@H]1CC[C@]2(C(=O)O)CC[C@]3(C)[C@H](CC[C@@H]4[C@@]5(C)C/C(=C\c6cccc7ccccc67)[C@H](O)C(C)(C)[C@@H]5CC[C@]43C)[C@@H]12`, the IC50 is more than 10 µM in experiment [1]; 7.5 µM in experiment [7]; more than 10 µM in experiment [9]; 10 µM in experiment [10]; 7.09 µM in experiment [11]; 3.6 µM in [14]. Also, the inhibition of growth at 10 µM in experiment [2] came to 36%; in [6] it was 62%; in experiment [8], 36%; in experiment [13], 64%; in [15], 55%. Besides, the “Ratio IC50” value in [4] amounted to 2.788; in experiment [5], 1.416; in experiment [12], 1.338.
As for `C=C(C)[C@@H]1CC[C@]2(C(=O)O)CC[C@]3(C)[C@H](CC[C@@H]4[C@@]5(C)C/C(=C/C=C/c6ccccc6)C(=O)C(C)(C)[C@@H]5CC[C@]43C)[C@@H]12`, the IC50 was 7.8 µM in experiment [1]; 7.2 µM in experiment [7]; 3.4 µM in experiment [9]; 13.1 µM in experiment [10]; more than 10 µM in [11]; 5.8 µM in experiment [14]. The inhibition of growth at 10 µM in [2] stood at 71%; in experiment [6], 48%; in [8], 93%; in [13] it was 84%; in experiment [15], 66%. Also, the “Ratio IC50” value in experiment [3] amounted to 3.864; in experiment [4], 2.265; in [16], 1.684; in experiment [12], 1.825.
Take `C=C(C)[C@@H]1CC[C@]2(C(=O)O)CC[C@]3(C)[C@H](CC[C@@H]4[C@@]5(C)C/C(=C\c6cc(Br)ccc6OC)C(=O)C(C)(C)[C@@H]5CC[C@]43C)[C@@H]12`: the IC50 is 7.1 µM in experiment [1]; 6.3 µM in experiment [7]; 1.7 µM in experiment [9]; 13.1 µM in [10]; more than 10 µM in [11]; 4.7 µM in [14]. The inhibition of growth at 10 µM in experiment [2] worked out at 81%; in experiment [6], 28%; in experiment [8] it was 88%; in experiment [13] it was 85%; in experiment [15] it was 92%. Also, the “Ratio IC50” value is recorded as 7.705 in experiment [3], 2.802 in experiment [4], 1.854 in [16] and 2.09 in [12].
`C=C(C)[C@@H]1CC[C@]2(C(=O)O)CC[C@]3(C)[C@H](CC[C@@H]4[C@@]5(C)C/C(=C\c6cccc(Br)c6)[C@H](O)C(C)(C)[C@@H]5CC[C@]43C)[C@@H]12`: the IC50 is 5.5 µM in [1]; 8.06 µM in [7]; 3.6 µM in experiment [9]; 15 µM in [10]; 14.4 µM in experiment [11]; more than 10 µM in experiment [14]. In addition, the inhibition of growth at 10 µM was found to be 59% in experiment [2]; 22% in [6]; 90% in experiment [8]; 65% in experiment [13]; 46% in [15]. Further, the “Ratio IC50” value in experiment [3] is recorded as 4.16; in experiment [5] it was 1.041; in [16], 2.72; in experiment [12], 1.86.
As to `C=C(C)[C@@H]1CC[C@]2(C(=O)O)CC[C@]3(C)[C@H](CC[C@@H]4[C@@]5(C)C/C(=C\c6cccc(Br)c6)C(=O)C(C)(C)[C@@H]5CC[C@]43C)[C@@H]12`, the IC50 in [1] was 8.7 µM; in [7], 5.2 µM; in [9], 3.04 µM; in experiment [10] it was 16.9 µM; in experiment [11], more than 10 µM; in experiment [14] it was 4.9 µM. Moreover, the inhibition of growth at 10 µM in experiment [2] came out at 56%; in [6] it was 35%; in experiment [8] it was 71%; in experiment [13] it was 56%; in [15] it was 57%. The “Ratio IC50” value in experiment [3] worked out at 5.55; in [4], 3.44; in [16] it was 1.94; in experiment [12], 3.25.
